Results: PMC8106974 (Psychopharmacology, 2020)
Where a name gives a salt, the structure may show the parent alone.

Legend:
Type in all cases: in vivo
male CD-1 mice [1] = assay: Warm-water tail-withdrawal assay of acute thermal nociception, i.v.
male CD-1 mice [2] = assay: CFA-induced tactile allodynia, von Frey; settings: i.v.
male CD-1 mice [3] = assay: Warm-water tail-withdrawal assay of acute thermal nociception, p.o.
male CD-1 mice [4] = assay: Antagonist; settings: naltrindole 10 mg/kg s.c., -10 min, DPDPE 30 nmol i.c.v.
male Sprague Dawley rats = assay: SNL-induced tactile allodynia, von Frey; settings: i.v.
Summary of the method: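 Male Sprague Dawley rats (250–350g) were tested 7 days after SNL surgery, with a fresh baseline taken before dosing. Test compound, comparator or saline followed that baseline. Von Frey up-down method: start at 2 g, each filament applied once for 5 sec, 1 min between stimuli. Positive response was rapid left hind paw withdrawal or licking. Testing ran at 15–180 min post-dose, or until post-SNL baseline.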

CN1CC[C@]23c4c5ccc(O)c4O[C@H]2[C@@H](O)C=C[C@H]3[C@H]1C5 [morphine, Morphine sulfate]
duration of peak antinociception (male CD-1 mice [1]; BBI-11008 3.2-100 mg/kg, morphine 1-10 mg/kg): ~ 60 min
duration of peak effect (male CD-1 mice [1]; tail withdrawal (discussion)): ~ 1 hr
overall duration of effect (male CD-1 mice [1]; within the dose ranges tested): ~ 120 min
duration of peak effect (male CD-1 mice [2]; CFA model, mice (discussion)): 30 to 45 min
time of peak effects, reversal of tactile allodynia (male CD-1 mice [2]; mice, 24 hr after CFA, BBI-11008 10-32 mg/kg, morphine 1-3.2 mg/kg): 15 to 30 min
Area under the Curve (duration of effect, peak dose) (male CD-1 mice [2]; mice, BBI-11008 32 mg/kg, morphine 3.2 mg/kg, withdrawal threshold vs time): 12.85
duration of peak effect (male CD-1 mice [3]; tail withdrawal (discussion)): ~ 2 hr
overall duration of effect (male CD-1 mice [3]; within the dose ranges tested): ~ 180 min

[D-Pen^2,D-Pen^5]enkephalin [DPDPE]
effect of NTI pretreatment on antinociceptive effects (male CD-1 mice [4]): fully blocked

NCC1(CC(=O)O)CCCCC1 [gabapentin]
time of peak effects (male Sprague Dawley rats; SNL model, rats (discussion)): ~ 90 min
Area under the Curve (duration of effect, peak dose) (male Sprague Dawley rats; rats, 7 days after SNL, BBI-11008 18 mg/kg, gabapentin 56 mg/kg): 130.2
